In article PMC3518307 (Bioorganic & medicinal chemistry letters, 2012):

Experiments:
[1] = molecular target: reverse transcriptase from HIV-1 (Human immunodeficiency virus type 1 group M subtype B, UniProt P04585); assay: Single point assay of HIV-RT activity; format: biochemical; conditions: mono-intercalators
telomerase = telomerase (Homo sapiens, UniProt O14746); assay: Telomerase inhibition assay using partially purified telomerase; format: biochemical
Outline: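 Partially purified telomerase, prepared by an adapted published procedure, used instead of the crude HeLa cell homogenate of the standard assay to limit extra nucleic acids that could bind bis-intercalators in the mix; IC50 from inhibition curves, with error values reported.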

telomerase, sequence (O14746 whole entry): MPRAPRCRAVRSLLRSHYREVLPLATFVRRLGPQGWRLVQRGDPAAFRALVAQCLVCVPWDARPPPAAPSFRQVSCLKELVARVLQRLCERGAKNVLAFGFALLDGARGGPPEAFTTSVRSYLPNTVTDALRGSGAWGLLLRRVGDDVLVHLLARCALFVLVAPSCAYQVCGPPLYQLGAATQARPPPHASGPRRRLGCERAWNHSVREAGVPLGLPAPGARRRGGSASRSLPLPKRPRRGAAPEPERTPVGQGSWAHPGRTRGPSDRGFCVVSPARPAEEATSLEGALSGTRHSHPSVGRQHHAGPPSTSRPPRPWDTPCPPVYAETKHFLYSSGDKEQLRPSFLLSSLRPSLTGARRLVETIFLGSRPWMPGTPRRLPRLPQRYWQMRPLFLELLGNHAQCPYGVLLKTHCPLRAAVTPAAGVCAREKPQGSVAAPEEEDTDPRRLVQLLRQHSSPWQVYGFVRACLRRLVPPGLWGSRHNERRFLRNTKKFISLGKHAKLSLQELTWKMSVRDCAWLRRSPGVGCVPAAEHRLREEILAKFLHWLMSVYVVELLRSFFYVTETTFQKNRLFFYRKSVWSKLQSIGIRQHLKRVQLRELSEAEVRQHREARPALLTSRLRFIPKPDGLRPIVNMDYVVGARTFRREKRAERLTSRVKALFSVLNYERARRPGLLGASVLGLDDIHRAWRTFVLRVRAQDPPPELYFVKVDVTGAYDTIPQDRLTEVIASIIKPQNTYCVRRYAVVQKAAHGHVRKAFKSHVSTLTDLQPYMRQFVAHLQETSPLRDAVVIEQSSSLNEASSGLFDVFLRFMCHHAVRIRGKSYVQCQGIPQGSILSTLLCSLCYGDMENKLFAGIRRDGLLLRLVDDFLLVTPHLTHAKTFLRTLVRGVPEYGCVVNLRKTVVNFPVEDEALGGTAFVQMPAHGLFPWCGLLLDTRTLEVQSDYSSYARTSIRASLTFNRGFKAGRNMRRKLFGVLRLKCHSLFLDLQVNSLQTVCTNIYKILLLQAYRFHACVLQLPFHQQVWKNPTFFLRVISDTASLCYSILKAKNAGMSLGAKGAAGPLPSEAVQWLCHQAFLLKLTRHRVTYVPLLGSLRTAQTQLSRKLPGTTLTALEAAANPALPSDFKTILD
telomerase, sequence (O60832 whole entry partner): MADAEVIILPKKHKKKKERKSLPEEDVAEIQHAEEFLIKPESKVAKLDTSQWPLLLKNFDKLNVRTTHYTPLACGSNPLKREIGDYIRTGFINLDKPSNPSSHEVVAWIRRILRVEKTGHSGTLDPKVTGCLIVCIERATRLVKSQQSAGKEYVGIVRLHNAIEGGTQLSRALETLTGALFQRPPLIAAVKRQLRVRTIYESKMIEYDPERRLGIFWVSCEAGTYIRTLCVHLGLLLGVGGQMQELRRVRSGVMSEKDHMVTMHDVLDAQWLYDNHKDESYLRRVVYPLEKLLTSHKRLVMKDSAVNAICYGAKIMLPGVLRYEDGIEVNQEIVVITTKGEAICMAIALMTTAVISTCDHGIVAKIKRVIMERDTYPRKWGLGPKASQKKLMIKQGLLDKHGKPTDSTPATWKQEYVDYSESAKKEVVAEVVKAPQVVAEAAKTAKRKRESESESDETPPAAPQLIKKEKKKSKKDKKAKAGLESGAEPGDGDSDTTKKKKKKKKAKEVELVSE
telomerase, sequence (Q9NPE3 whole entry partner): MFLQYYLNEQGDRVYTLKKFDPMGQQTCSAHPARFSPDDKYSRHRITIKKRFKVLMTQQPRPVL
telomerase, sequence (Q9NX24 whole entry partner): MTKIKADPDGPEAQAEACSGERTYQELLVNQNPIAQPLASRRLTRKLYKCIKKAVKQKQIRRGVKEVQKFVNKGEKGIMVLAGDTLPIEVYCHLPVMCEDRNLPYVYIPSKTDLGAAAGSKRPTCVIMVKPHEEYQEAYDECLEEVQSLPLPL
telomerase, sequence (Q9NY12 whole entry partner): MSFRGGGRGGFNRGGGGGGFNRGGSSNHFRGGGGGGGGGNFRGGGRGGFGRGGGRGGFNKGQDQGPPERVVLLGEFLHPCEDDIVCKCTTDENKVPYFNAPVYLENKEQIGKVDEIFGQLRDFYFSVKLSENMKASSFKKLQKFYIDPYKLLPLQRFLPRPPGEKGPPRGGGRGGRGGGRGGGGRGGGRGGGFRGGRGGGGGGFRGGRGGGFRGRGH
telomerase, sequence (Q9BUR4 whole entry partner): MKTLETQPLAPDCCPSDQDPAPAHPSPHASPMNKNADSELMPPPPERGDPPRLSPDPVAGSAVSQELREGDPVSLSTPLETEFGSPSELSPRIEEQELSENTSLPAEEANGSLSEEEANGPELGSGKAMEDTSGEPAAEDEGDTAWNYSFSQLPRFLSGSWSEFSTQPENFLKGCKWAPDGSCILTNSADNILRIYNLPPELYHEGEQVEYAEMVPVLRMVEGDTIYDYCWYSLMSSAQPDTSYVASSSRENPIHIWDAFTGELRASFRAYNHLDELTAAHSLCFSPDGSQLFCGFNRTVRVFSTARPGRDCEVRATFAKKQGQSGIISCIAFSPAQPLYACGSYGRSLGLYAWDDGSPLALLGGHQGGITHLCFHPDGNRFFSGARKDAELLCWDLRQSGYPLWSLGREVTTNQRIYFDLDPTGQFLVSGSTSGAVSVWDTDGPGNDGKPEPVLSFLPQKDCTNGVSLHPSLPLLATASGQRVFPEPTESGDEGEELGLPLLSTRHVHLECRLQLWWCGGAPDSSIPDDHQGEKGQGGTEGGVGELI

| IC50 (telomerase) | SMILES | IC50 estimates against reverse transcriptase [1] |
| --- | --- | --- |
| – | O=C(O)c1ccc2cc3ccccc3cc2c1 [2-Anthracene carboxylic acid] | No inhibition observed |
| – | O=C(O)c1cccc2cc3ccccc3cc12 [1-Anthracene carboxylic acid] | No inhibition observed |
| – | COc1ccc2nc3cc(Cl)ccc3c(N)c2c1 [9-Amino-6-Chloro-2-Methoxy acridine] | No inhibition observed |
| – | O=C(O)c1c2ccccc2nc2ccccc12 [9-Acridine carboxylic acid] | No inhibition observed |
| 103 nM | NCCCC[C@H](NC(=O)CCNC(=O)C(N)CN)C(N)=O (some centres unmarked) [compound 1] | – |
